Results gathered from unrelated publications.
Protocols differ between the studies behind these lines.
Target: Mitogen-activated protein kinase 13 (MAPK13, Homo sapiens, UniProt O15264)
One construct used (O15264 1-365): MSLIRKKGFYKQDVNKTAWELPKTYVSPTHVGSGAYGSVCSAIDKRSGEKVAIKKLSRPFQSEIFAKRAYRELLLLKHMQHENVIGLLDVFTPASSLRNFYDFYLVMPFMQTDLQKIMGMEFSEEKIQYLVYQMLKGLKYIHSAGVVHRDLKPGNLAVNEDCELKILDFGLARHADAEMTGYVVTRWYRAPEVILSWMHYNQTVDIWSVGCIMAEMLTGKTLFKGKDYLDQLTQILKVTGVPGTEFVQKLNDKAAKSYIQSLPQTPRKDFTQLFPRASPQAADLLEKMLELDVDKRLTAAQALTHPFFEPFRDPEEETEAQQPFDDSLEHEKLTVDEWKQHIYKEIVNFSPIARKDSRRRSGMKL

SMILES | effect on | technique | tested at | remaining binding [%]
Cc1cnc(Nc2ccc(C(=O)N3CCC(N4CCCC4)CC3)cc2)nc1-c1cc2ccccc2s1 | binding | competition with immobilised ligand | 1 µM | 100
CS(=O)(=O)NCC[C@H](NC(=O)c1cncc2c1cnn2-c1ccc(F)cc1)c1ccnc(S(C)(=O)=O)c1 | cell-free assay | competition with immobilised ligand | 1 µM | 100
O=C(c1ccc(Nc2nccc(-c3cc4ccccc4s3)n2)cc1)N1CCC(N2CCCC2)CC1 | binding | competition with immobilised ligand | 1 µM | 100
F[C@@H]1CCN(c2nccc(-c3cnn4ncccc34)n2)C1 | binding | – | 1 µM | 67
CCN1CCN(Cc2ccc(C(=O)Nc3ccc(C)c(Oc4ccc5c(c4)CC(=O)N5)c3)cc2C(F)(F)F)CC1 | binding | competition with immobilised ligand | 1 µM | 100
COc1ccnn2ncc(-c3ccnc(N(C)C)n3)c12 | binding | – | 1 µM | 100
CS(=O)(=O)N1CCCC(NC(=O)[C@H](CCC2CCCCC2)NC(=O)c2ccc(CNC(=O)c3cnc4ccccn34)cc2)C1 (stereo partly shown) | cell-free assay | competition with immobilised ligand | 0.1 µM | 100
C[C@@H](c1ccc(-n2cnc3c(N)ncnc32)cc1)N1CCc2nn(C)c(Cc3ccccc3)c2C1=O | binding | competition with immobilised ligand | 0.1 µM | 83
O=C(c1ccc(Nc2ncc(Cl)c(-c3ccc(Cl)s3)n2)cc1)N1CCC(N2CCCC2)CC1 | binding | competition with immobilised ligand | 1 µM | 100
CN(C)c1nccc(-c2cnn3ncccc23)n1 | binding | – | 1 µM | 100
O=C(Nc1c[nH]nc1C(=O)NC1CCNCC1)c1cc(F)cc(F)c1 | binding | competition with immobilised ligand | 1 µM | 92
CN(c1nccc(-c2cnn3ncccc23)n1)C1CC1 | binding | – | 1 µM | 100
CCS(=O)(=O)c1cc2cc(C[C@](O)(CC(C)(C)c3ccc(F)cc3C(N)=O)C(F)(F)F)[nH]c2cn1 | cell-free assay | competition with immobilised ligand | 1 µM | 100
Nc1ncc2c(n1)-c1c([nH]c3ccc(C#CC4CC4)cc13)CCCC2 | binding | competition with immobilised ligand | 1 µM | 100
c1cncc(-c2cccc(Nc3nccc(NC4CCCCC4)n3)c2)c1 | binding | competition with immobilised ligand | 10 µM | 86
Cc1cc(NC(=O)c2cccc(S(F)(F)(F)(F)F)c2)cc(-n2ccn3nc(-c4cccnc4)cc23)c1 | cell-free assay | competition with immobilised ligand | 1 µM | 79.6
N[C@@H]1CCN(c2nccc(-c3cnn4ncccc34)n2)C1 | binding | – | 1 µM | 100
COc1cnc(Nc2cccc(S(N)(=O)=O)c2)nc1N1CCN(c2ccccc2)C(=O)C1 | binding | competition with immobilised ligand | 1 µM | 95
NS(=O)(=O)c1cc(NC(=O)Cc2ccccc2)ccc1Oc1cccc(Cl)c1 | cell-free assay | competition with immobilised ligand | 1 µM | 100
C[C@@H]1CCN(c2nccc(-c3cnn4ncccc34)n2)C1 | binding | – | 1 µM | 93
O=C(Nc1cnc(Oc2ccc(F)cc2)nc1)N1CCc2ncccc2[C@@H]1c1ccc(F)cc1 | cell-free assay | competition with immobilised ligand | 1 µM | 100
C=CC(=O)N1CCC(C(=O)NCC(=O)N2CCN(c3nc(-c4cnc(N)nc4C(F)F)nc(N4CCOCC4)n3)CC2)CC1 | binding | competition with immobilised ligand | 1 µM | 99
